# Measurements taken from paper PMC9099060 (Dose-Response, 2022).
# Legend:
# Type in all cases: biochemical
# [1] = molecular target: α-glucosidase (Saccharomyces cerevisiae, UniProt P07265); test: In vitro inhibitory activity against α-glucosidase
# [2] = molecular target: T1, human α-amylase (HPA) (Homo sapiens, UniProt P04746); test: In vitro inhibitory activity against α-amylase; conditions: α-amylase IC50 (μM)±SD, starch substrate; mean ± SD, n = 6
# T1 sequence (P04746 16-511): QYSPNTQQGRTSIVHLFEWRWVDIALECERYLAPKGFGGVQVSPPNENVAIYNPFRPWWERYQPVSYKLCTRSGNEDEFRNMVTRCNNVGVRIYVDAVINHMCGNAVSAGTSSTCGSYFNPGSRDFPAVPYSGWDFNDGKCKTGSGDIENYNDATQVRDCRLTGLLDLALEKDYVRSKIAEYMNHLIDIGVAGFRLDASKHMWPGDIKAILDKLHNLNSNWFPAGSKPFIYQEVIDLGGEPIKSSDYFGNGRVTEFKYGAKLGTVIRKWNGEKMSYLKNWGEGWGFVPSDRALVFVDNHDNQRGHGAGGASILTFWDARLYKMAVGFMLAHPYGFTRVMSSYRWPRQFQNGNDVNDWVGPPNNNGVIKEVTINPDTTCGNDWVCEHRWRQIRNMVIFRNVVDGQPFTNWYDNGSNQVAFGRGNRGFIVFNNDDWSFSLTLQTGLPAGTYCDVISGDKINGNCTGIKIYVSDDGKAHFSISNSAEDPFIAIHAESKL
# [3] = molecular target: T2, DPP-IV (Homo sapiens, UniProt P27487); test: In vitro inhibitory activity against DPP-IV
# [4] = molecular target: T2, DPP-IV; test: Inhibitory kinetics study
# Procedure, shortened: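 Test compound was tested separately at 0.25 and 0.5 mg/mL, each against Gly-Pro-AMC at various concentrations (0–60 μM). Inhibition pattern was assigned from Lineweaver-Burk plots. Ki was obtained from a double-reciprocal plot of initial […] against substrate. Values are mean ± SD, n = 6.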
# T2 sequence (P27487 whole entry): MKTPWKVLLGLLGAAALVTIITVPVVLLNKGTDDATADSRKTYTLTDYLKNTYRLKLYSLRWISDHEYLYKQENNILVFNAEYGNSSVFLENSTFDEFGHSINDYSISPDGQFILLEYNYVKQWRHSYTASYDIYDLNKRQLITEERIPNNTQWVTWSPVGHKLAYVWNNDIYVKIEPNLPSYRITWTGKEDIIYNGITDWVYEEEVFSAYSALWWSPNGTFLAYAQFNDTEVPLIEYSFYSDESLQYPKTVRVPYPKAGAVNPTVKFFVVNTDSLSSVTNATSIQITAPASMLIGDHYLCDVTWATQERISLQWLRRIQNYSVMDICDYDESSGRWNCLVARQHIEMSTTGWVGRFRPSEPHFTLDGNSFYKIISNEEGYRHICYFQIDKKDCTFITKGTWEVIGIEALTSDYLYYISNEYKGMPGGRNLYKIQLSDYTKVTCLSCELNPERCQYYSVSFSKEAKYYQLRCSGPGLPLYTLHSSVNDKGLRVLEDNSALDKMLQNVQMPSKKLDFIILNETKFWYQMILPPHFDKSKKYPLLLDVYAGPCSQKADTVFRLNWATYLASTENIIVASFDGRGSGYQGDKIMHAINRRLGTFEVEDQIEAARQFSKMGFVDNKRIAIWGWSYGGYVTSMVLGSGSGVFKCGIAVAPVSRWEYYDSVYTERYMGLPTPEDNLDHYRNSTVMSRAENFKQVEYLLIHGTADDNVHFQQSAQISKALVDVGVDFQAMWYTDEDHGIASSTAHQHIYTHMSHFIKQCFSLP
# Sequence of α-glucosidase (P07265 whole entry): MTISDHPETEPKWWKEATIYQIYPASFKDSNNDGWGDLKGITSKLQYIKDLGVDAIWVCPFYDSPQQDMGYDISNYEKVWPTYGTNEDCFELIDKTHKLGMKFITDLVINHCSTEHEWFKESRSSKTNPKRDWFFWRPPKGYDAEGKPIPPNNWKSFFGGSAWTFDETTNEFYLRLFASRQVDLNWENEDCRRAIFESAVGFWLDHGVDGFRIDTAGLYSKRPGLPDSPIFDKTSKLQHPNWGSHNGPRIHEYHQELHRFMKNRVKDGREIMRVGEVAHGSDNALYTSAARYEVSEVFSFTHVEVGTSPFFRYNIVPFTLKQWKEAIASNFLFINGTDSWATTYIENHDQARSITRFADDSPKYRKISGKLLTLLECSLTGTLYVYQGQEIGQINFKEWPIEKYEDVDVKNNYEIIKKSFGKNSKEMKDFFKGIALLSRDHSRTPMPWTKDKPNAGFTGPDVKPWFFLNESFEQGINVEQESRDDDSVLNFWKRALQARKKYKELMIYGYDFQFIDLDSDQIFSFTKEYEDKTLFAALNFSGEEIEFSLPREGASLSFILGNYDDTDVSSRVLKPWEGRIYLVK
Structure (SMILES),IC50 [1] [µM],IC50 [2] [µM],IC50 [3] [µM],Ki [4] [µM]
O=C1c2c(O)cc(O)cc2OC(c2ccc(O)c(O)c2)C1O (stereo not shown) [Taxifolin],45.9 ± 3.78,31.3 ± 0.556,6.691 ± 0.004,12.3
Oc1ccc(/C=C/c2cc(O)cc(O)c2)cc1 [Resveratrol],47.9 ± 5.21,,5.638 ± 0.0016,15
